Results as given in ChEMBL document CHEMBL4811303, “Synthesis and evaluation of trypanocidal activity of derivatives of naturally occurring 2,5-diphenyloxazoles” (Bioorg Med Chem, 2021).

How the values were obtained:
[1] = Selectivity index, ratio of IC50 for cytotoxicity against bovine MDBK cells to IC50 for Trypanocidal activity against Trypanosoma brucei rhodesiense
[2] = system: Trypanosoma brucei rhodesiense; experiment: Trypanocidal activity against Trypanosoma brucei rhodesiense assessed as reduction in intracellular ATP production incubated for 72 hrs by CellTiter-Glo luminescent cell viability assay; assay type: functional, organism-based
Method in brief: (§1)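 Bloodstream trypanosomes in 96-well culture were exposed to compound in 5-fold serial dilutions from 25 µg/mL to 1.6 ng/mL for 72 h. Seeding and temperature: T. b. brucei, T. b. gambiense and T. b. rhodesiense at 5×10^3 cells/mL and 37 °C; T. evansi at 1×10^4 cells/mL and 37 °C; T. congolense at 2×10^5 cells/mL and 33 °C. Viability was read as intracellular ATP by CellTiter-Glo luminescence. Three replicates; IC50 calculated.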

[3] = system: Trypanosoma brucei gambiense; experiment: Trypanocidal activity against Trypanosoma brucei gambiense assessed as reduction in intracellular ATP production incubated for 72 hrs by CellTiter-Glo luminescent cell viability assay; assay type: functional, organism-based
Method in brief: as §1

[4] = system: Trypanosoma brucei brucei; experiment: Trypanocidal activity against Trypanosoma brucei brucei assessed as reduction in intracellular ATP production incubated for 72 hrs by CellTiter-Glo luminescent cell viability assay; assay type: functional, organism-based
Method in brief: as §1

[5] = Selectivity index, ratio of IC50 for cytotoxicity against bovine MDBK cells to IC50 for Trypanocidal activity against Trypanosoma brucei gambiense; settings: cattle
[6] = Selectivity index, ratio of IC50 for cytotoxicity against bovine MDBK cells to IC50 for Trypanocidal activity against Trypanosoma brucei brucei; settings: cattle
[7] = Selectivity ratio of IC50 for trypanocidal activity against Trypanosoma congolense to trypanocidal activity against Trypanosoma evansi; assay type: functional
Trypanosoma congolense = experiment: Trypanocidal activity against Trypanosoma congolense assessed as reduction in intracellular ATP production incubated for 72 hrs by CellTiter-Glo luminescent cell viability assay; assay type: functional, organism-based
Method in brief: as §1

[8] = Selectivity index, ratio of IC50 for cytotoxicity against bovine MDBK cells to IC50 for Trypanocidal activity against Trypanosoma evansi
MDBK cells (Bos taurus) = experiment: Cytotoxicity against bovine MDBK cells assessed as reduction in cell viability incubated for 72 hrs by CCK8 assay
Trypanosoma evansi = experiment: Trypanocidal activity against Trypanosoma evansi assessed as reduction in intracellular ATP production incubated for 72 hrs by CellTiter-Glo luminescent cell viability assay; assay type: functional, organism-based
Method in brief: as §1

[9] = Selectivity index, ratio of IC50 for cytotoxicity against bovine MDBK cells to IC50 for Trypanocidal activity against Trypanosoma congolense

Structure (SMILES) | selectivity ratio [1] | IC50 [2] [µM] | IC50 [3] [µM] | IC50 [4] [µM] | selectivity ratio [5] | selectivity ratio [6] | Ratio IC50 [7] | IC50 (Trypanosoma congolense) [µM] | selectivity ratio [8] | IC50 (MDBK cells (Bos taurus)) [µM] | IC50 (Trypanosoma evansi) [µM] | selectivity ratio [9]
Oc1ccccc1-c1coc(-c2cccc(O)c2O)n1 | 6.4 | 1.5 | 1.6 | 1.3 | 6.1 | 7.5 | 2 | 0.85 | 23 | 9.7 | 0.42 | 11
COc1cccc(-c2ncc(-c3ccccc3C)o2)c1OC | 1.4 | 40 | 40 | 39.1 | 1.4 | 1.5 |  | 3 | 1.6 | 56.9 | 36 | 19
COc1ccccc1-c1coc(-c2cccc(OC)c2OC)n1 | > 10 | 31.6 | 38.7 | 38.1 | > 8.3 | > 8.4 |  | 9.4 | > 8.5 | > 321 | 37.9 | > 34
COc1ccc(-c2cnc(-c3cccc(OC)c3OC)o2)cc1 | 0.3 | 77 | 74.5 | 76.4 | 0.31 | 0.3 |  | 17.3 | 0.35 | 22.8 | 64.5 | 1.3
COc1ccc(-c2cnc(-c3cccc(OC)c3OC)o2)c(OC)c1 | > 10 | 28.7 | 31.2 | 35.4 | > 9.4 | > 8.3 |  | 1.5 | > 10 | > 293 | 28.2 | > 190
CC(=O)Oc1ccccc1-c1cnc(-c2cccc(OC(C)=O)c2OC(C)=O)o1 | 2.1 | 2.5 | 6.5 | 4.6 | 0.82 | 1.2 |  | 0.8 | 0.96 | 5.3 | 5.6 | 6.6
Oc1ccccc1-c1cnc(-c2cccc(O)c2O)s1 | 2.6 | 7.8 | 8.2 | 7.7 | 2.4 | 2.6 |  | 2.3 | 5 | 20 | 4 | 8.8
Oc1ccccc1-c1nnc(-c2cccc(O)c2O)s1 | 3.1 | 4.4 | 4.6 | 3.9 | 3 | 3.5 |  | 0.85 | 6.3 | 13.6 | 2.1 | 16
COc1ccccc1-c1cnc(-c2cccc(OC)c2OC)s1 | 3.9 | 29.6 | 31.4 | 32 | 3.6 | 3.6 |  | 5.7 | 3.7 | 114 | 30.9 | 20
COc1ccccc1-c1nnc(-c2cccc(OC)c2OC)s1 | > 11 | 27.2 | 22.1 | 29.8 | > 14 | > 10 |  | 3.8 | > 11 | > 305 | 28.1 | > 80
Oc1ccc(O)c(-c2cnc(-c3ccccc3)o2)c1 | 0.42 | 18.1 | 17.8 | 20.6 | 0.42 | 0.36 |  | 4.7 | 0.61 | 7.5 | 12.2 | 1.6
COc1cccc(-c2ncc(-c3ccc(OC)c(OC)c3OC)o2)c1OC | 1.5 | 65 | 63.4 | 64.9 | 1.6 | 1.5 |  | 23.6 | 1.7 | 99.1 | 59.8 | 4.2
COc1cccc(-c2ncc(-c3ccccc3[N+](=O)[O-])o2)c1OC | > 5.4 | 56.4 | 63.4 | 49.6 | > 4.8 | > 6.2 |  | 8.4 | > 6.3 | > 306 | 49 | > 36
COc1cccc(-c2cnc(-c3cccc(OC)c3OC)o2)c1OC | 1.3 | 70.2 | 69.2 | 70 | 1.3 | 1.3 |  | 26.4 | 1.4 | 90.8 | 65.5 | 3.4
COc1ccccc1-c1nnc(-c2cccc(OC)c2OC)o1 | 2.4 | 13.4 | 13.3 | 13.3 | 2.4 | 2.4 |  | 2.7 | 4.3 | 32.3 | 7.5 | 12
COc1cccc(-c2ncc(-c3ccccc3N(C)C)o2)c1OC | > 13 | 23.3 | 35.2 | 20.4 | > 8.8 | > 15 |  | 4.6 | > 12 | > 308 | 24.7 | > 66
COc1cccc(-c2ncc(-c3c(OC)cccc3OC)o2)c1OC | 2.8 | 32.2 | 25.8 | 31.6 | 3.5 | 2.9 |  | 7.7 | 3.4 | 91.6 | 26.6 | 12
Oc1ccc(O)c(-c2cnc(-c3cc(O)ccc3O)o2)c1 | 0.31 | 72.1 | 78.3 | 54.7 | 0.29 | 0.41 |  | 8.6 | 0.51 | 22.7 | 44.4 | 2.6
CC(=O)Oc1ccc(OC(C)=O)c(-c2ncc(-c3ccccc3OC(C)=O)o2)c1 | 1.1 | 56 | 55.3 | 33.6 | 1.2 | 1.9 |  | 14.4 | 1.9 | 64.2 | 34 | 4.4
CC(=O)Oc1ccc(OC(C)=O)c(-c2cnc(-c3cc(OC(C)=O)ccc3OC(C)=O)o2)c1 | 0.63 | 47.4 | 49.8 | 35.2 | 0.6 | 0.85 |  | 16.8 | 0.67 | 30 | 44.7 | 1.8
COc1cccc(-c2ncc(-c3ccccc3)o2)c1OC | 0.48 | 84.1 | 84.7 | 86.6 | 0.48 | 0.47 |  | 4 | 0.68 | 40.6 | 59.3 | 10
